These results are taken from ChEMBL document CHEMBL4725282, “Discovery of a Conformationally Constrained Oxazolidinone with Improved Safety and Efficacy Profiles for the Treatment of Multidrug-Resistant Tuberculosis” (J Med Chem, 2020).

In brackets after ≈: the same amount, converted by molar mass.

In assay [1] the test system is Mycobacterium tuberculosis. The assay can be described thus: Antitubercular activity against linezolid-resistant Mycobacterium tuberculosis incubated for 7 days by microplate alamar blue assay. Format: functional. The conditions noted are these: 168 h, time 7 day. A digest of the protocol:
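MIC determined by microplate alamar blue assay (MABA) following a published protocol.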
(In general: Alamar Blue is a resazurin reagent that responds to reducing activity.)

Assay [2] can be described thus: Ratio of MIC for antitubercular activity against linezolid-resistant Mycobacterium tuberculosis to MIC for antitubercular activity against Mycobacterium tuberculosis H37Rv. The assay is classed as functional.

A word on the MIC: it is the lowest concentration that inhibits growth of the organism. Consider `CC(=O)NC[C@@H]1OC(=O)N2c3cc(F)c(N4CC[S+]([O-])CC4)cc3OC[C@@H]12`, for which inhibition of growth in assay [1] (MIC) required 6.68 µg/mL (≈ 16.8 µM). For the same compound, the Ratio in assay [2] turned out to be 4.

`CC(=O)NC[C@@H]1OC(=O)N2c3cc(F)c(N4CCSCC4)cc3OC[C@@H]12` [listing 1 of 2 here] returned a minimum inhibitory concentration (MIC) in assay [1] of 0.24 µg/mL (≈ 0.629 µM).

Regarding `CC(=O)NC[C@@H]1OC(=O)N2c3cc(F)c(N4CCSCC4)cc3OC[C@@H]12` [listing 2 of 2 here], in assay [2], the Ratio is 4.

`NNC(=O)c1ccncc1` [ISONIAZID] came in with an MIC in assay [1] of 0.04 µg/mL (≈ 0.292 µM).

Turning to `CC(=O)NC[C@H]1CN(c2ccc(N3CCOCC3)c(F)c2)C(=O)O1` [LINEZOLID], 3.92 µg/mL (≈ 11.6 µM) was the least that counted as inhibitory in assay [1] (MIC).

In assay [1], `CO[C@H]1/C=C/O[C@@]2(C)Oc3c(C)c(O)c4c(O)c(c(/C=N/N5CCN(C)CC5)c(O)c4c3C2=O)NC(=O)/C(C)=C\C=C\[C@H](C)[C@H](O)[C@@H](C)[C@@H](O)[C@@H](C)[C@H](OC(C)=O)[C@@H]1C` [RIFAMPIN] showed an MIC of 0.03 µg/mL (≈ 0.0365 µM). This MIC is about 130-fold lower than that of the compound before.

The compound `CC(=O)NC[C@H]1CN(c2ccc(N3CCSCC3)c(F)c2)C(=O)O1` [SUTEZOLID] yielded a minimum inhibitory concentration (MIC) in assay [1] of 0.96 µg/mL (≈ 2.72 µM). Besides, the Ratio in assay [2] worked out at 4.
